≈ marks a conversion by molar mass, not a printed value. Calls of active or inactive are those of the source. The rule behind the calls is not given here.
Key:
[1] = molecular target: Histone deacetylase; assay: Inhibition of HDAC in human HeLa cell nuclear extract using fluor-de-lys as substrate by spectrofluorometric analysis; assay type: cell-free
[2] = system: Vero; assay: Cytotoxicity against African green monkey Vero cells assessed as reduction in cell viability incubated for 72 hrs by MTT assay; assay type: cell-based; conditions: Chlorocebus sabaeus
[3] = system: Vero; assay: Cytotoxicity against African green monkey Vero cells assessed as reduction in cell viability incubated for 48 hrs by MTT assay; assay type: cell-based; conditions: Chlorocebus sabaeus
[4] = system: Vero; assay: Cytotoxicity against African green monkey Vero cells assessed as reduction in cell viability incubated for 24 hrs by MTT assay; assay type: cell-based; conditions: Chlorocebus sabaeus
[5] = system: HeLa; assay: Antiproliferative activity against human HeLa cells incubated for 24 hrs by MTT assay; assay type: functional, cell-based
[6] = system: HeLa; assay: Antiproliferative activity against human HeLa cells incubated for 48 hrs by MTT assay; assay type: functional, cell-based
[7] = system: HeLa; assay: Antiproliferative activity against human HeLa cells incubated for 72 hrs by MTT assay; assay type: functional, cell-based
[8] = system: HCT-116; assay: Antiproliferative activity against human HCT116 cells incubated for 24 hrs by MTT assay; assay type: functional, cell-based; conditions: HCT-116, 24 h
[9] = system: HCT-116; assay: Antiproliferative activity against human HCT116 cells incubated for 48 hrs by MTT assay; assay type: functional, cell-based; conditions: HCT-116, 48 h
[10] = system: HCT-116; assay: Antiproliferative activity against human HCT116 cells incubated for 72 hrs by MTT assay; assay type: functional, cell-based; conditions: HCT-116, 72 h
[11] = system: MCF7; assay: Antiproliferative activity against human MCF7 cells incubated for 24 hrs by MTT assay; assay type: functional, cell-based; conditions: MCF7, 24 h
[12] = system: MCF7; assay: Antiproliferative activity against human MCF7 cells incubated for 48 hrs by MTT assay; assay type: functional, cell-based; conditions: MCF7, 48 h
[13] = system: MCF7; assay: Antiproliferative activity against human MCF7 cells incubated for 72 hrs by MTT assay; assay type: functional, cell-based; conditions: MCF7, 72 h
[14] = molecular target: Histone deacetylase (Homo sapiens) (UniProt Q13547+O15379+Q9UBN7+Q92769+Q9UQL6+Q8WUI4+Q9BY41+Q96DB2+P56524+Q9UKV0+Q969S8); assay: Inhibition of HDAC in human HCT116 cells assessed as accumulation of acetylated histone H3 levels at 40 ug/ml incubated for 24 hrs by Western blot analysis; assay type: cell-based; conditions: HCT-116
Summary of the method: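 HCT116 cells exposed for 24 h to compound at 10–60 μg/mL, with a 1:1 (v/v) absolute ethanol/DMSO vehicle control. Cells were harvested, and extracted proteins were separated by SDS-PAGE. Acetylated H3 was detected by immunoblotting with ERK1/2 as the loading control. Band intensities were quantified by densitometry and expressed as fold relative to the internal control.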

[15] = molecular target: Histone deacetylase 1 (Homo sapiens, UniProt Q13547); assay: Inhibition of HDAC1 (unknown origin)
[16] = molecular target: Histone deacetylase 2 (Homo sapiens, UniProt Q92769); assay: Inhibition of HDAC2 (unknown origin)
[17] = molecular target: T1, Histone deacetylase 8 (Homo sapiens, UniProt Q9BY41); assay: Inhibition of HDAC8 (unknown origin)
T1 sequence (Q9BY41 whole entry): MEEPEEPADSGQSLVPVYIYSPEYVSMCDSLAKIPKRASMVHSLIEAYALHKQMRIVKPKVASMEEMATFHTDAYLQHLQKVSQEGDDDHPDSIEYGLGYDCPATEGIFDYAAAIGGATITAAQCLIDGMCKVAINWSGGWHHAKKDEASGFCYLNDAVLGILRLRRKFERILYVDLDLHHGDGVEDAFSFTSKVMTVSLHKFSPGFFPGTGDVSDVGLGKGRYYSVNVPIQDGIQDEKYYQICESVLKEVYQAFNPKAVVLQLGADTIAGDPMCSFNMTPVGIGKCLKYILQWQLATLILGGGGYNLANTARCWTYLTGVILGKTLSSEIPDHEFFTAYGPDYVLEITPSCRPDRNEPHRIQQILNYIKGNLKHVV

Chain of Histone deacetylase 2 (Q92769 whole entry): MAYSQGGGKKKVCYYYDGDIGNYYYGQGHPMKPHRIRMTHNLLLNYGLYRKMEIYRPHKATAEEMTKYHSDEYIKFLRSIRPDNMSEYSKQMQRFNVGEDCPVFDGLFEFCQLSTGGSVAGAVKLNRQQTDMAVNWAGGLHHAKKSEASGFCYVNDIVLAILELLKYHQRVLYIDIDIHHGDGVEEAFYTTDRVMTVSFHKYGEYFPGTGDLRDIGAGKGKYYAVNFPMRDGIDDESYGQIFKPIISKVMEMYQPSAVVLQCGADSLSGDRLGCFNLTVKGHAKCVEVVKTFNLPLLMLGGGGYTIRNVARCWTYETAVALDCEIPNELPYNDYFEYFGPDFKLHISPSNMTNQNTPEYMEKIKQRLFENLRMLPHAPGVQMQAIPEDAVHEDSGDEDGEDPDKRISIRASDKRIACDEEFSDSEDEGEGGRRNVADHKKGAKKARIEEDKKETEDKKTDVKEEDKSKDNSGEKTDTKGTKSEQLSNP
Chain of Histone deacetylase 1 (Q13547 whole entry): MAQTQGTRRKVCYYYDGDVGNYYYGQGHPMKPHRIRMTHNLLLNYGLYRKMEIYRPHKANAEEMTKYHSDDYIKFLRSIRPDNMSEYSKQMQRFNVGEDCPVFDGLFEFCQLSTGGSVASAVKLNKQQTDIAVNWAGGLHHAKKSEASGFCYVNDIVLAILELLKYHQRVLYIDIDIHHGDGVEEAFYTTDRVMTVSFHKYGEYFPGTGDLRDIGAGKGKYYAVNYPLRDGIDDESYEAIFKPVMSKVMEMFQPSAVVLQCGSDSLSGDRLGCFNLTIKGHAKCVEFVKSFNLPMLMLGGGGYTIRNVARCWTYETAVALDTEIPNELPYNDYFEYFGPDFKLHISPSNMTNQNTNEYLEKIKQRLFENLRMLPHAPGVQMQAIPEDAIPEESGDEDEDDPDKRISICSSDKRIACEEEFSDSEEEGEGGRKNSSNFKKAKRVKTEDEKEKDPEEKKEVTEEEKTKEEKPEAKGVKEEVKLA

SMILES	IC50 [1]	IC50 [2]	IC50 [3]	IC50 [4]	IC50 [5]	IC50 [6]	IC50 [7]	IC50 [8]	IC50 [9]	IC50 [10]	IC50 [11]	IC50 [12]	IC50 [13]	inhibition [14]	Ki [15]	Ki [16]	Ki [17]
COc1cc(CNC(=O)CCCCC(O)CC(C)C)ccc1O (centres undefined)	72 µM																
COc1cc(/C=C/C(=O)/C=C(O)/C=C/c2ccc(OC(C)C(N)=O)c(OC)c2)ccc1OC(C)C(N)=O (centres undefined)		18.7 µg/mL (≈ 36.5 µM)	25.6 µg/mL (≈ 50.1 µM)	> 100 µg/mL	32.3 µg/mL (≈ 63.3 µM)	25.8 µg/mL (≈ 50.5 µM)	19.6 µg/mL (≈ 38.3 µM)	27.9 µg/mL (≈ 54.7 µM)	23.7 µg/mL (≈ 46.4 µM)	14.6 µg/mL (≈ 28.6 µM)	51.4 µg/mL (≈ 101 µM)	38.3 µg/mL (≈ 75.1 µM)	30.7 µg/mL (≈ 60.2 µM)	Active	0.936 µM	0.55 µM	0.88 µM
CCC(C)Oc1ccc(/C=C/C(O)=C/C(=O)/C=C/c2ccc(O)c(OC)c2)cc1 (centres undefined)		> 100 µg/mL	> 100 µg/mL	> 100 µg/mL	55.2 µg/mL (≈ 140 µM)	14 µg/mL (≈ 35.6 µM)	9.33 µg/mL (≈ 23.7 µM)	43.6 µg/mL (≈ 111 µM)	8.53 µg/mL (≈ 21.6 µM)	7.33 µg/mL (≈ 18.6 µM)	> 100 µg/mL	46.3 µg/mL (≈ 117 µM)	18.1 µg/mL (≈ 45.8 µM)		2.5 µM	1.06 µM	3.6 µM
CCC(C)Oc1ccc(/C=C/C(=O)/C=C(O)/C=C/c2ccc(OC(C)CC)c(OC)c2)cc1OC (centres undefined)		> 100 µg/mL	> 100 µg/mL	> 100 µg/mL	> 100 µg/mL	17.5 µg/mL (≈ 36.4 µM)	10.2 µg/mL (≈ 21.2 µM)	28.7 µg/mL (≈ 59.7 µM)	10.8 µg/mL (≈ 22.5 µM)	7.89 µg/mL (≈ 16.4 µM)	> 100 µg/mL	42.1 µg/mL (≈ 87.6 µM)	13.9 µg/mL (≈ 28.9 µM)		20.7 µM	7.47 µM	10.2 µM
COc1cc(/C=C/C(=O)/C=C(O)/C=C/c2ccc(OCC(=O)O)c(OC)c2)ccc1OCC(=O)O		> 100 µg/mL	> 100 µg/mL	> 100 µg/mL	> 100 µg/mL	> 100 µg/mL	> 100 µg/mL	> 100 µg/mL	> 100 µg/mL	> 100 µg/mL	> 100 µg/mL	> 100 µg/mL	> 100 µg/mL		1.96 µM	3.99 µM	14.2 µM
COc1cc(/C=C/C(=O)CC(=O)/C=C/c2ccc(O)c(OC)c2)ccc1O [CURCUMIN]		11 µg/mL (≈ 29.8 µM)	17.9 µg/mL (≈ 48.5 µM)	25 µg/mL (≈ 67.9 µM)	5.39 µg/mL (≈ 14.6 µM)	3.57 µg/mL (≈ 9.69 µM)	3.56 µg/mL (≈ 9.66 µM)	3.83 µg/mL (≈ 10.4 µM)	2.67 µg/mL (≈ 7.25 µM)	2.4 µg/mL (≈ 6.51 µM)	2.94 µg/mL (≈ 7.98 µM)	2.08 µg/mL (≈ 5.65 µM)	2.03 µg/mL (≈ 5.51 µM)				

Reference: ChEMBL document CHEMBL4619737, “Influence of side-chain changes on histone deacetylase inhibitory and cytotoxicity activities of curcuminoid derivatives” (Bioorg Med Chem Lett, 2020)
